Legend:
[1] = system: Isocitrate dehydrogenase [NADP] cytoplasmic (Homo sapiens), O75874 [R132H]; assay: Inhibition of human IDH1 R132H mutant expressed in IPTG-induced Escherichia coli BL21 cells assessed as oxidation of NADPH to NADP+ after 5 mins by spectrophotometry; set-up: concentration or dose not given beside the values
[2] = molecular target: Isocitrate dehydrogenase [NADP] cytoplasmic (Homo sapiens) (UniProt O75874); assay: Inhibition of human IDH1 expressed in IPTG-induced Escherichia coli BL21 cells assessed as reduction of NADP+ to NADPH after 5 mins by spectrophotometry; set-up: concentration or dose not given beside the values
Sequence of Isocitrate dehydrogenase [NADP] cytoplasmic (Homo sapiens) (O75874 whole entry): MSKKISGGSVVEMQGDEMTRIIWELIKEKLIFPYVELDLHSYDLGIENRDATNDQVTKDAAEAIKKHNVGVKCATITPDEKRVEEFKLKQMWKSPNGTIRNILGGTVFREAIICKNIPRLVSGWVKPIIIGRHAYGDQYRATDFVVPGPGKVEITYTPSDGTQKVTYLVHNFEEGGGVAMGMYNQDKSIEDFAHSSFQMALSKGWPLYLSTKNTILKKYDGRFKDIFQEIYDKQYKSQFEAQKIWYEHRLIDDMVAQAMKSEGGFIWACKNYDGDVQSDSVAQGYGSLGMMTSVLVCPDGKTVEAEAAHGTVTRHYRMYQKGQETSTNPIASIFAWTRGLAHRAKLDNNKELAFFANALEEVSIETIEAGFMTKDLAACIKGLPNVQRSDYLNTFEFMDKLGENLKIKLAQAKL

[3] = molecular target: Isocitrate dehydrogenase [NADP] cytoplasmic (Homo sapiens, UniProt O75874, R132H); assay: Competitive inhibition of IDH1-R132H mutant (unknown origin) using a-ketoglutarate and NADPH as substrate by steady state kinetic analysis
Sequence of Isocitrate dehydrogenase [NADP] cytoplasmic (O75874 2-414 R132H limits assumed): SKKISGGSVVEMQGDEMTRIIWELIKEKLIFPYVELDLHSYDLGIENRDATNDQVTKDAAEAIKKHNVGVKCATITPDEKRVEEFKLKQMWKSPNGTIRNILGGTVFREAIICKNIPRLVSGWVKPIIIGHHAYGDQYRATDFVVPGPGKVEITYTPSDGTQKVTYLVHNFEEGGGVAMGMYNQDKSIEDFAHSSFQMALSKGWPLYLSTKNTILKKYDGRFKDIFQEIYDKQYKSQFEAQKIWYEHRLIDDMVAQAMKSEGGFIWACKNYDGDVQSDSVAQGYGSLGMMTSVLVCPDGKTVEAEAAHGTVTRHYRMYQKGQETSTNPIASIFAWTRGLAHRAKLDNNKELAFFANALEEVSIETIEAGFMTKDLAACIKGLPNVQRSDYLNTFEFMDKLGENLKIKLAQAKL
In short: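 IDH1-R132H in buffer of 150 mM NaCl, 20 mM Tris–Cl pH 7.5, 10 mM MnCl₂, 150 μM β-NADPH, 0.03% (w/v) BSA; α-ketoglutarate varied to reach maximal activity; steady-state kinetic parameters fitted with an enzyme kinetics module.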

Sequence of Isocitrate dehydrogenase [NADP] cytoplasmic (Homo sapiens), O75874 [R132H] (O75874 whole entry R132H): as the sequence (O75874 whole entry) above, with R132H counted along it

Row | Structure (SMILES) | Activity [1] [%] | Activity [2] [%] | Ki [3]
1 | O=C(/C=C/c1ccccc1)NCCCCNC(=O)c1ccc(O)cc1 | 106 | 100 | 
2 | C=C(C)C(C)CC[C@@H](C)[C@H]1CC[C@@]2(C)[C@@H]3CC[C@H]4C(C)(C)C(=O)CC[C@]4(C)C3=CC[C@]12C (stereo partly drawn) | 124 | 106 | 
3 | COc1c2c(cc3oc(C)cc(=O)c13)OC(C(C)(C)O)C2 (stereo not drawn) | 105 | 103 | 
4 | Cc1cc(=O)c2c(O)c3c(cc2o1)OC(C)(C)[C@@H](O)C3 | 105 | 98.2 | 
5 | O=c1cc(-c2ccccc2)oc2cc(O)cc(O)c12 | 96.7 | 97.6 | 
6 | C[C@@H](C(=O)O)[C@@]1(C)CC[C@H]2[C@@](C)(CC[C@@]3(C)[C@@H]4CC(C)(C)CC[C@]4(C)CC[C@]23C)[C@@H]1CC(=O)O | 90.9 | 108 | 
7 | CC[C@H](CC[C@@H](C)[C@H]1CC[C@H]2[C@@H]3CC=C4C[C@@H](O)CC[C@]4(C)[C@H]3CC[C@]12C)C(C)C | 98.8 | 105 | 
8 | C=CCOc1cc2oc3cc(O)c(OC)c(CC=C(C)C)c3c(=O)c2c(O)c1CC=C(C)C |  |  | Not Active
9 | COc1c2c(cc3oc(CO[C@@H]4O[C@H](CO)[C@@H](O)[C@H](O)[C@H]4O)cc(=O)c13)O[C@H](C(C)(C)O)C2 | 112 | 96.8 | 
10 | COc1ccc(/C=C/C(=O)O[C@H]2[C@@H]3C=CO[C@@H](O[C@@H]4O[C@H](CO)[C@@H](O)[C@H](O)[C@H]4O)[C@@H]3[C@@]3(CO)O[C@@H]23)cc1O | 108 | 107 | 
11 | O=C(O)[C@H]1O[C@@H](Oc2cc3oc(-c4ccc(O)cc4)cc(=O)c3c(O)c2O)[C@H](O)[C@@H](O)[C@@H]1O | 91.5 | 88.8 | 
12 | CC(C)=CCC[C@](C)(O[C@@H]1O[C@H](CO[C@@H]2O[C@H](CO)[C@@H](O)[C@H](O)[C@H]2O)[C@@H](O)[C@H](O)[C@H]1O)[C@H]1CC[C@]2(C)[C@@H]1[C@H](O)C[C@@H]1[C@@]3(C)CC[C@H](O[C@@H]4O[C@H](CO)[C@@H](O)[C@H](O)[C@H]4O[C@@H]4O[C@H](CO)[C@@H](O)[C@H](O)[C@H]4O)C(C)(C)[C@@H]3CC[C@]12C | 105 | 117 | 
13 | COc1ccc(C(=O)O[C@H]2[C@@H]3C=CO[C@@H](O[C@@H]4O[C@H](CO)[C@@H](O)[C@H](O)[C@H]4O)[C@@H]3[C@@]3(CO)O[C@@H]23)cc1O | 103 | 102 | 
14 | CC(C)=CCOc1c2occc2cc2ccc(=O)oc12 | 102 | 99 | 
15 | CC1(C)CC[C@]2(C)CC=C3[C@]4(C)CC[C@H]5C(C)(C)[C@@H](O)CC[C@]5(C)[C@H]4CC[C@@]3(C)[C@@H]2C1 | 109 | 106 | 
16 | CC(C)CCC[C@@H](C)[C@H]1CC[C@H]2[C@@H]3CC=C4C[C@@H](O)CC[C@]4(C)[C@H]3CC[C@]12C | 96.3 | 105 | 
17 | CCN(CC)C(=O)Oc1cc2oc3cc(O)c(CC=C(C)C)c(O)c3c(=O)c2c(CC=C(C)C)c1OC |  |  | Not Active
18 | COc1c(O)cc2oc3cc4c(c(O)c3c(=O)c2c1CC=C(C)C)C=CC(C)(C)O4 | 98.7 | 109 | 
19 | C/C=C(/C)C(=O)O[C@H]1Cc2c(cc3oc(CO)cc(=O)c3c2O)OC1(C)C | 108 | 102 | 
20 | O=c1c(O)c(-c2ccc(O)cc2)oc2cc(O)cc(O)c12 | 112 | 104 | 

Row | Structure (SMILES) | Activity [1] [%] | Activity [2] [%] | Ki [3]
21 | CC(C)=CCc1c(O)c(CC=C(C)C)c2oc3c(O)cccc3c(=O)c2c1O | 109 | 92.8 | 
22 | CCCCCCCCCCCCC/C=C1/C(=O)O[C@H](C)[C@@H]1O | 114 | 111 | 
23 | CC(C)=CCc1c(O)cc2oc3cc(O)c(OCc4cn(CC(=O)OC(C)(C)C)nn4)c(CC=C(C)C)c3c(=O)c2c1O |  |  | Not Active
24 | O=c1c(O)c(-c2cc(O)c(O)c(O)c2)oc2cc(O)cc(O)c12 | 93.2 | 95.5 | 
25 | COc1ccc(C(=O)O[C@H]2[C@@H]3C=CO[C@@H](O[C@@H]4O[C@H](CO)[C@@H](O)[C@H](O)[C@H]4O)[C@@H]3[C@@]3(CO)O[C@@H]23)cc1OC | 97.7 | 107 | 
26 | CC1(C)CC[C@]2(C)CC[C@]3(C)C(=CC[C@@H]4[C@@]5(C)CC[C@H](O)C(C)(C)[C@@H]5[C@H](O)C[C@]43C)[C@@H]2C1 | 114 | 102 | 
27 | COc1c2c(cc3oc(C)cc(=O)c13)OC(C(C)(C)O[C@H]1O[C@@H](CO)[C@H](O)[C@@H](O)[C@@H]1O)C2 (stereo partly drawn) | 108 | 107 | 
28 | O=c1c(O)c(-c2ccccc2)oc2cc(O)cc(O)c12 | 95 | 89.1 | 
29 | C[C@H]1C(=O)CC[C@@H]2[C@]1(C)CC[C@H]1[C@@]2(C)CC[C@@]2(C)[C@@H]3CC(C)(C)CC[C@]3(C)CC[C@]12C | 108 | 104 | 
30 | C[C@H]1[C@@H](O)CC[C@@H]2[C@]1(C)CC[C@H]1[C@@]2(C)CC[C@@]2(C)[C@@H]3CC(C)(C)CC[C@]3(C)CC[C@]12C | 113 | 109 | 
31 | C/C=C(/C)C(=O)O[C@H]1Cc2c(cc3oc(C)cc(=O)c3c2O)OC1(C)C | 105 | 97.8 | 
32 | C=C[C@]1(C)CC[C@@]2(C)C3=CCC[C@](C)(CO)[C@@H]3CC[C@@H]2C1 | 116 | 106 | 
33 | O=c1cc(-c2ccc(O)cc2)oc2cc(O)cc(O)c12 | 84 | 97.4 | 
34 | O=C(O[C@H]1[C@@H]2C=CO[C@@H](O[C@@H]3O[C@H](CO)[C@@H](O)[C@H](O)[C@H]3O)[C@@H]2[C@@]2(CO)O[C@@H]12)c1ccc(O)c(O)c1 | 107 | 88.3 | 
35 | CC1(C)CC[C@]2(C)CC[C@]3(C)C(=CC[C@@H]4[C@@]5(C)[C@@H](O)C[C@H](O)C(C)(C)[C@@H]5CC[C@]43C)[C@@H]2C1 | 111 | 99.2 | 
36 | C=C(C)[C@@H]1CC[C@]2(C(=O)O)CC[C@]3(C)[C@H](CC[C@@H]4[C@@]5(C)CC[C@H](O)C(C)(C)[C@@H]5CC[C@]43C)[C@@H]12 | 112 | 102 | 
37 | C=C1CC[C@@H]2[C@H]([C@H]3[C@H]1CC[C@]3(C)O)C2(C)C | 107 | 106 | 
38 | C[C@H]1[C@H](C)CC[C@]2(C)CC[C@]3(C)C(=CC[C@@H]4[C@@]5(C)CC[C@H](O)C(C)(C)[C@@H]5CC[C@]43C)[C@H]12 | 112 | 105 | 
39 | CC[C@H](/C=C/[C@@H](C)[C@H]1CC[C@H]2[C@@H]3CC=C4C[C@@H](O)CC[C@]4(C)[C@H]3CC[C@]12C)C(C)C | 101 | 111 | 
40 | O=c1cc(-c2ccc(O)cc2)oc2cc(O)c(O)c(O)c12 | 92 | 89 | 

Row | Structure (SMILES) | Activity [1] [%] | Activity [2] [%] | Ki [3]
41 | CC(C)=CCc1c(O)c(CC=C(C)C)c2oc3c(O)ccc(O)c3c(=O)c2c1O | 93.9 | 89.9 | 
42 | C[C@H]1[C@H](C)CC[C@]2(C(=O)O)CC[C@]3(C)C(=CC[C@@H]4[C@@]5(C)CC[C@H](O)C(C)(C)[C@@H]5CC[C@]43C)[C@H]12 | 114 | 102 | 
43 | C=CCc1cc(OC)c(O)c(OC)c1 | 104 | 101 | 
44 | CC1(C)CC[C@]2(C)CC[C@]3(C)C(=CC[C@@H]4[C@@]5(C)[C@@H](O)C[C@H](O)C(C)(C)[C@@H]5[C@H](O)C[C@]43C)[C@@H]2C1 | 99 | 98.6 | 
45 | CC1(C)CC[C@]2(C(=O)O)CC=C3[C@]4(C)CC[C@H]5C(C)(C)[C@@H](O)CC[C@]5(C)[C@H]4CC[C@@]3(C)[C@@H]2C1 | 113 | 103 | 
46 | CC[C@H](CC[C@@H](C)[C@H]1CC[C@H]2[C@@H]3CC=C4C[C@@H](O[C@@H]5O[C@H](CO)[C@@H](O)[C@H](O)[C@H]5O)CC[C@]4(C)[C@H]3CC[C@]12C)C(C)C | 103 | 94.6 | 
47 | COc1ccc(-c2cc(=O)c3c(O)cc(O[C@@H]4O[C@H](CO)[C@@H](O)[C@H](O)[C@H]4O)cc3o2)cc1O | 112 | 108 | 
48 | COc1ccc(-c2cc(=O)c3c(O)cc(O[C@@H]4O[C@H](COC5OC[C@@H](O)[C@H](O)[C@H]5O)[C@@H](O)[C@H](O)[C@H]4O)cc3o2)cc1O (stereo partly drawn) | 116 | 104 | 
49 | O=C(/C=C/c1ccc(O)cc1)c1ccc(O)cc1O | 98.1 | 94.6 | 
50 | CC1(C)CC[C@]2(C(=O)O)CC[C@]3(C)C(=CC[C@@H]4[C@@]5(C)CC[C@H](O)C(C)(C)[C@@H]5CC[C@]43C)[C@@H]2C1 | 117 | 101 | 
51 | C=C1CC[C@@H]2[C@](C)(CCC[C@]2(C)C(=O)O)[C@H]1CCc1ccoc1 | 92.8 | 100 | 
52 | O=C1C[C@@H](c2ccc(O)cc2)Oc2cc(O)cc(O)c21 | 109 | 102 | 
53 | O=C(O)c1cc(O)c(O)c(O)c1 | 103 | 97.4 | 
54 | COc1ccc(-c2oc3c(CC=C(C)C)c(O[C@@H]4O[C@H](CO)[C@@H](O)[C@H](O)[C@H]4O)cc(O)c3c(=O)c2O[C@@H]2O[C@@H](C)[C@H](O)[C@@H](O)[C@H]2O)cc1 | 104 | 90.4 | 
55 | COc1c(O)cc2oc3cc(O)c4c(c3c(=O)c2c1CC=C(C)C)OC(C)(C)CC4 | 106 | 100 | 
56 | CC(C)=CCC[C@](C)(O[C@@H]1O[C@H](CO[C@@H]2O[C@H](CO)[C@@H](O)[C@H](O)[C@H]2O)[C@@H](O)[C@H](O)[C@H]1O)[C@H]1CC[C@]2(C)[C@@H]1[C@H](O)C[C@@H]1[C@@]3(C)CC[C@H](O[C@@H]4O[C@H](CO)[C@@H](O)[C@H](O)[C@H]4O)C(C)(C)[C@@H]3CC[C@]12C | 102 | 122 | 
57 | O=c1cc(-c2ccc(O)c(O)c2)oc2cc(O)cc(O)c12 | 93.6 | 96.8 | 
58 | COc1ccc(-c2oc3c(CC=C(C)C)c(O)cc(O)c3c(=O)c2O)cc1 | 94.6 | 97.9 | 

Reference: ChEMBL document CHEMBL3632508, “Discovery of α-mangostin as a novel competitive inhibitor against mutant isocitrate dehydrogenase-1” (Bioorg Med Chem Lett, 2015)
